From ChEMBL document CHEMBL1138362, “Dihydro-alkylthio-benzyl-oxopyrimidines as inhibitors of reverse transcriptase: synthesis and rationalization of the biological data on both wild-type enzyme and relevant clinical mutants” (J Med Chem, 2007)

Columns and labels:
[1] = target: Human immunodeficiency virus type 1 reverse transcriptase (Human immunodeficiency virus 1) (UniProt Q72547); experiment: Antiviral activity against wild type HIV1 reverse transcriptase
[2] = tested on: Human immunodeficiency virus 1 [K103N]; experiment: Antiviral activity against HIV1 reverse transcriptase K103N mutant
[3] = tested on: Human immunodeficiency virus type 1 reverse transcriptase (Human immunodeficiency virus 1), Q72547 [Y181I]; experiment: Antiviral activity against HIV1 reverse transcriptase Y181I mutant
[4] = tested on: Human immunodeficiency virus 1; experiment: Antiviral activity against wild type HIV1 NL4-3 in MT4 cells after 5 days by MTT method; type: functional, organism-based; conditions: Human immunodeficiency virus 1, NL4-3, MT4, 120 h
In short: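 MT-4 lymphoid cells, infected with HIV-1 or mock-infected (for cytotoxicity), held with a range of drug concentrations; viable cells scored at day 5 post-infection by tetrazolium (MTT) colorimetry.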

[5] = tested on: Human immunodeficiency virus 1; experiment: Antiviral activity against HIV1 with reverse transcriptase K103N mutation in MT4 cells after 5 days by MTT method; type: functional, organism-based; conditions: Human immunodeficiency virus 1, MT4, 120 h
In short: (§1)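 MT-4 cells from the NIH AIDS Reagent Program were infected with mutant HIV-1 (K103N or Y188L, from the MRC Centralised Facility) in the presence of graded drug concentrations. Mock-infected cells were used for cytotoxicity. Viable cells were counted by MTT colorimetry at day 5 post-infection.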

[6] = tested on: Human immunodeficiency virus 1; experiment: Antiviral activity against HIV1 with reverse transcriptase Y181C mutation in MT4 cells after 5 days by MTT method; type: functional, organism-based; conditions: Human immunodeficiency virus 1, MT4, 120 h
[7] = tested on: Human immunodeficiency virus 1; experiment: Antiviral activity against HIV1 with reverse transcriptase Y188L mutation in MT4 cells after 5 days by MTT method; type: functional, organism-based; conditions: Human immunodeficiency virus 1, MT4, 120 h; in short: as §1
[8] = tested on: Human immunodeficiency virus 1; experiment: Antiviral activity against HIV1 with reverse transcriptase IRLL98 mutation in MT4 cells after 5 days by MTT method relative to wild type NL4-3; type: functional

Row | SMILES | ID50 [1] [µM] | ID50 [2] [µM] | ID50 [3] [µM] | EC50 [4] [nM] | EC50 [5] [µM] | EC50 [6] [µM] | EC50 [7] [µM] | Fold change [8]
1 | Cc1c(Cc2c(Cl)cccc2Cl)nc(SCC(=O)c2ccc(C#N)cc2)[nH]c1=O | 0.2 | > 20 | > 20 | 1080 | 12.2 | 1.31 | > 56.3 | 3.2
2 | Cc1ccnc2c1NC(=O)c1cccnc1N2C1CC1 [NEVIRAPINE] | – | – | – | – | – | – | – | 144
3 | Cc1c(Cc2c(F)cccc2F)nc(SCc2ccc3c(c2)OCO3)[nH]c1=O | > 20 | > 20 | > 20 | 150 | 10.2 | 1.32 | > 62.2 | 1.8
4 | Cc1cn([C@H]2C[C@H](N=[N+]=[N-])[C@@H](CO)O2)c(=O)[nH]c1=O [ZIDOVUDINE] | – | – | – | – | – | – | – | 3
5 | CCc1c(Cc2c(Cl)cccc2Cl)nc(SCc2ccc(C#N)cc2)[nH]c1=O | 0.1 | > 20 | > 20 | 44 | 8.84 | 3.05 | > 58.1 | 194
6 | O=C1Nc2ccc(Cl)cc2C(C#CC2CC2)(C(F)(F)F)O1 (single isomer, unassigned) [EFAVIRENZ] | – | – | – | – | – | – | – | 300
7 | COC(=O)c1ccc(CSc2nc(Cc3c(F)cccc3F)c(C)c(=O)[nH]2)cc1 | 0.5 | > 20 | > 20 | 142 | 11.2 | 1.35 | > 34.1 | 6.9
8 | CCc1c(Cc2c(Cl)cccc2Cl)nc(SC/C=C/c2ccc([N+](=O)[O-])cc2)[nH]c1=O | 2.5 | > 20 | > 20 | 610 | > 32.1 | 4.2 | > 32.1 | –
9 | Cc1c(Cc2ccc(C#N)cc2)nc(SCC(=O)c2ccccc2)[nH]c1=O | > 20 | > 20 | > 20 | > 67200 | > 67.2 | > 67.2 | > 67.2 | –
10 | Cc1c(C(C)c2c(Cl)cccc2Cl)nc(SCc2ccc([N+](=O)[O-])cc2)[nH]c1=O (centres undefined) | 0.408 | > 20 | > 20 | 19 | 6.22 | 7.15 | 9.95 | –
11 | Cc1c(Cc2c(Cl)cccc2Cl)nc(S/C=C/c2ccc(F)cc2)[nH]c1=O | > 20 | > 20 | > 20 | > 59400 | 11.9 | > 59.4 | > 59.4 | –
12 | CCC(c1nc(SCc2ccc(OC)cc2)[nH]c(=O)c1C)c1c(F)cccc1F (centres undefined) | 0.047 | > 20 | > 20 | 1.9 | 6.13 | 5.02 | 1.46 | –
13 | CCc1c(Cc2c(Cl)cccc2Cl)nc(SCCc2ccc(OC)cc2)[nH]c1=O | 0.07 | > 20 | > 20 | 1.3 | 6.81 | 3.85 | > 11.1 | –
14 | CCc1c(Cc2c(F)cccc2F)nc(SCCc2ccc(OC)cc2)[nH]c1=O | 0.022 | > 20 | > 20 | 0.2 | 1.92 | 2.78 | > 60.1 | –
15 | CCc1c(C(C)c2c(F)cccc2F)nc(SC/C=C/c2ccc(C#N)cc2)[nH]c1=O (centres undefined) | 0.048 | > 20 | > 20 | 590 | > 27.2 | > 27.2 | > 27.2 | –
16 | COc1ccc(CCSc2nc(Cc3c(F)cccc3F)c(C)c(=O)[nH]2)cc1 | 0.029 | 3.5 | > 20 | 4.9 | 4.13 | 6.34 | 8.53 | –
17 | CCc1c(C(C)c2c(F)cccc2F)nc(SCCOCc2ccc(OC)cc2)[nH]c1=O (centres undefined) | 0.741 | > 20 | 0.27 | 3890 | > 54.4 | > 54.4 | > 54.4 | –

Row | SMILES | ID50 [1] [µM] | ID50 [2] [µM] | ID50 [3] [µM] | EC50 [4] [nM] | EC50 [5] [µM] | EC50 [6] [µM] | EC50 [7] [µM] | Fold change [8]
18 | CCc1c(Cc2c(F)cccc2F)nc(SCc2ccc(OC)cc2)[nH]c1=O | 0.03 | > 20 | > 20 | 12 | 10.3 | 1.45 | > 62.2 | –
19 | Cc1c(C(C)c2c(F)cccc2F)nc(SC/C=C/c2ccc(C#N)cc2)[nH]c1=O (centres undefined) | 0.161 | > 20 | > 20 | 140 | > 59.1 | > 59.1 | > 59.1 | –
20 | CCc1c(Cc2c(F)cccc2F)nc(SCc2ccc(C#N)cc2)[nH]c1=O | 0.17 | 7.5 | > 20 | 75 | 7.78 | 1.33 | > 63 | 45.3
21 | CCc1c(C(C)c2c(F)cccc2F)nc(SC/C=C/c2ccc([N+](=O)[O-])cc2)[nH]c1=O (centres undefined) | 0.009 | > 20 | > 20 | 0.4 | > 5.75 | > 5.75 | 1.94 | –
22 | COc1ccc(/C=C/CSc2nc(C(C)c3c(Cl)cccc3Cl)c(C)c(=O)[nH]2)cc1 (centres undefined) | 0.018 | > 20 | > 20 | 9 | 2.47 | 3.6 | 1.26 | –
23 | COc1ccc(C#CCSc2nc(C(C)c3c(Cl)cccc3Cl)c(C)c(=O)[nH]2)cc1 (centres undefined) | 0.005 | > 20 | > 20 | 500 | > 54.5 | 33.5 | 24.8 | –
24 | COc1ccc(CSc2nc(Cc3c(F)cccc3F)c(C)c(=O)[nH]2)cc1OC | 0.5 | > 20 | > 20 | 200 | 9.33 | 0.74 | > 39.7 | 1.5
25 | Cc1c(C(C)c2c(F)cccc2F)nc(SC/C=C/c2ccc([N+](=O)[O-])cc2)[nH]c1=O (centres undefined) | 0.283 | > 20 | > 20 | 140 | > 11.3 | > 11.3 | > 11.3 | –
26 | Cc1c(Cc2c(F)cccc2F)nc(SC/C=C/c2ccc([N+](=O)[O-])cc2)[nH]c1=O | 11.9 | > 20 | > 20 | 260 | > 11.7 | > 11.7 | > 11.7 | –
27 | Cc1c(Cc2c(Cl)cccc2Cl)nc(SC/C=C/c2ccc([N+](=O)[O-])cc2)[nH]c1=O | 3.81 | > 20 | > 20 | > 10800 | > 10.8 | > 10.8 | > 10.8 | –
28 | CCc1c(Cc2c(Cl)cccc2Cl)nc(SCc2ccc([N+](=O)[O-])cc2)[nH]c1=O | 0.075 | > 20 | > 20 | 66.6 | > 55.6 | 1.58 | > 55.6 | –
29 | COc1ccc(/C=C/Sc2nc(C(C)c3c(Cl)cccc3Cl)c(C)c(=O)[nH]2)cc1 (centres undefined) | 0.02 | > 20 | > 20 | 16200 | > 55.9 | > 55.9 | > 55.9 | –
30 | Cc1c(Cc2ccc(C#N)cc2)nc(SCc2ccc(C#N)cc2)[nH]c1=O | > 20 | > 20 | > 20 | > 67200 | > 67.2 | > 67.2 | > 67.2 | –
31 | Cc1c(Cc2c(Cl)cccc2Cl)nc(SC/C=C/c2ccc(N(C)C)cc2)[nH]c1=O | 0.778 | > 20 | > 20 | > 54400 | > 54.4 | > 54.4 | > 54.4 | –
32 | CC(=O)Oc1ccc(CSc2nc(Cc3c(Cl)cccc3Cl)c(C)c(=O)[nH]2)cc1 | 0.085 | > 20 | > 20 | 127 | > 55.7 | 8.64 | > 55.7 | –
33 | CCOc1ccc(CSc2nc(Cc3c(F)cccc3F)c(C)c(=O)[nH]2)cc1 | 0.8 | > 20 | > 20 | 370 | > 62.2 | 1.19 | > 62.2 | –
